SENP6 block – SENP6 protease inhibition; Q9GZR1; Recombinant SENP6 catalytic domain, aminoluciferin luminescence; inhibition, % at 10 µM; 1.8% of 330,000 active;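 active means inhibition above about 50% at the single tested dose, limit read from the data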;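 further: plate controls were DMSO wells with enzyme for no effect and DMSO wells lacking enzyme for full effect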
SENP8 block-1 – inhibitors of human SENP8 protease; Q96LD8; AID 602440; 0.64% of 360,000 active; inhibition, % at 20 µM; recombinant SENP8, Nedd8 substrate fluorescence; in the data active means inhibition mostly above about 40%, no sharp cut-off; inactive means mostly below about 27%
Target sequence (Q96LD8 whole entry, looked up): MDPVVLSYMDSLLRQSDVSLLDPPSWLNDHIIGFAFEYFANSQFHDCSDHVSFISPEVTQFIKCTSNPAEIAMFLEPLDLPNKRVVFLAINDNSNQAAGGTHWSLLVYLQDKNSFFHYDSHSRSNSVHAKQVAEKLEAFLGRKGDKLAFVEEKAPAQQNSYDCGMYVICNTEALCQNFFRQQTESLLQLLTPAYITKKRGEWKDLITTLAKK
SENP8 block-2 – inhibitors of human SENP8 protease | Q96LD8 | purified SENP8, Z-RLRGG-aminoluciferin cleavage, luminescence | inhibition, % at 10 µM | 1.2% of 330,000 active | AID 2540; in the data active means inhibition above about 50%
SENP7 inh – SENP7 protease inhibition. Q9BQF6. recombinant SENP7, Z-RLRGG-aminoluciferin luminescence, 40 min. inhibition, % at 5 µM. 1.5% of 330,000 active;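 active means inhibition above about 50% at the single test dose, limit read from the data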;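 further: plate controls were DMSO with enzyme for no effect and no enzyme buffer wells for full effect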
Apaf1 inhib – inhibitors of human Apaf-1 apoptosome; O14727; reconstituted apoptosome caspase-3 activity, DEVD-Rh110 fluorescence; inhibition, % at 20 µM; 0.71% of 330,000 active; AID 489030; active means inhibition of at least 40% at 20 µM;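 further: plate controls were DMSO wells for no effect and DEVD-CHO caspase inhibitor wells for full effect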
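System – cell-free apoptosome with Apaf-1, procaspase-3 and caspase-9 · Buffer or medium – pH 7.5 Hepes buffer with CHAPS, BSA, DTT · Also added – cytochrome c with DEVD-Rh110 · Times – 30 min compound preincubation, 50 min activation, room temperature · Technique – Rh110 fluorescence intensity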
SENP1 FRET inh – blocks the human SENP1 SUMO protease catalytic domain; inhibition, % at 10 µM; AID 624204; recombinant SENP1 catalytic domain, CyPet-SUMO1-YPet FRET cleavage; 0.21% of 360,000 active;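 active means inhibition at least 30% at 10 µM, raw YFP signal under a set limit, fluorescence ratio 0.5 to 1.5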;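 further: 0% = enzyme with DMSO and 100% = no enzyme wells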
Target sequence (Q9P0U3 419-644 limits assumed): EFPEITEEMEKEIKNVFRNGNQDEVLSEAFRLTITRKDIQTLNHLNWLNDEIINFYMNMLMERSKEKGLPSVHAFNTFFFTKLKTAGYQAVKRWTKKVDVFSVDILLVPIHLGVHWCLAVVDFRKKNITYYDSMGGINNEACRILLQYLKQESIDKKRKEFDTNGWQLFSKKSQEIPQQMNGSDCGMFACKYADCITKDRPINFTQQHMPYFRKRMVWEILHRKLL
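Test system: hSENP1 catalytic domain, recombinant; Amount: 20 pM final SENP1 enzyme; Medium: Tris pH 8 buffer plus EDTA, NaCl, BME, BSA, NP40, catalase; Schedule: 50 min enzyme reaction, room temperature, light-protected; Technique: FRET fluorescence in CFP and YFP emission channels; Controls: no-enzyme wells low, DMSO-plus-enzyme wells high control.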
SENP8 confirm – confirmation of human SENP8 protease inhibitors | 40% of 6,200 active | inhibition, % at 12.5 µM | AID 488912 | Recombinant SENP8, Z-RLRGG-aminoluciferin luminescence, 60 min | shares compounds with SENP7 inh;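 active means mean inhibition across replicates above about 50%, limit read from the data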
SENP6 conf – human SENP6 inhibition, confirmed; shares compounds with SENP7 inh; recombinant SENP6, Z-RLRGG-aminoluciferin luminescence; inhibition, % at 12.5 µM; 58% of 6,200 active; AID 488915
SENP7 conf – confirmation of human SENP7 protease inhibitors; recombinant SENP7, Z-RLRGG-aminoluciferin luminescence, 40 min; 69% of 6,200 active; shares compounds with SENP7 inh; inhibition, % at 12.5 µM
Casp3 select – caspase-3 inhibition (SENP selectivity assay). shares compounds with SENP7 inh. purified caspase-3, Z-DEVD-aminoluciferin luminescence, 60 min. inhibition, % at 12.5 µM. 60% of 6,200 active. AID 488918;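 active means mean inhibition above about 50%, limit read from the data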;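 further: plate controls were enzyme with DMSO for no effect and wells without caspase-3 for full effect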
Target sequence (P42574 28-227 limits assumed): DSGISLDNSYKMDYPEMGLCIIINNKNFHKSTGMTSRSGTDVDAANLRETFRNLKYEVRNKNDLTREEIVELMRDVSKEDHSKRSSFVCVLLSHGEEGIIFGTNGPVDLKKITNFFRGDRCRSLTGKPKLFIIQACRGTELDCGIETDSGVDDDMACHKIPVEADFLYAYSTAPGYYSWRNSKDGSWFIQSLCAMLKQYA
SENP luc ctr – luminescence interference (SENP counter-screen); shares compounds with SENP7 inh; Pre-incubated SENP8/Z-RLRGG-aminoluciferin, luciferase luminescence interference; inhibition, % at 12.5 µM; 39% of 6,200 active;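 active means mean inhibition above about 50% when retested at one dose, limit read from the data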;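 further: plate controls were DMSO wells with completed reaction for no effect and substrate without enzyme for full effect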
* hit, by the source's call; · = no result shown. Only some compounds are listed: those with a hit (about 2.9% of all), similar ones and a draw of the others.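 How the source made its calls, unless noted: active means mean inhibition above about 50% in the one-dose retest (limit read from the data); inactive means the rest.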

SMILES	SENP6 block	SENP8 block-1	SENP8 block-2	SENP7 inh	Apaf1 inhib	SENP1 FRET inh	SENP8 confirm	SENP6 conf	SENP7 conf	Casp3 select	SENP luc ctr
COc1ccccc1/C=C1/C(=O)N(c2ccc([N+](=O)[O-])cc2)N=C1C	27	23	26	21	39	-1	·	·	·	·	·
O=C(CSc1ccc(-c2nc3ccccc3[nH]2)cn1)Nc1ccc(S(=O)(=O)NC2CC2)cc1	85*	-264	71*	72*	6	-3	82*	48	98*	56*	86*
COc1cccc(CNc2ccccn2)c1O	10	20	4	3	1	0	·	·	·	·	·
O=C(c1cccs1)c1ccc(-c2cccs2)s1	95*	-376	94*	94*	22	10	65*	96*	97*	86*	42
Fc1ccc(-c2nnc(-c3ccc(Cl)cc3)o2)cc1	24	-2	-7	56*	7	5	20	21	39	41	10
CCCCN(CCCNC(=S)NCCCc1cnc[nH]1)c1ccc(Br)cn1	·	8	·	·	·	1	·	·	·	·	·
CCc1ccc(C(=O)c2cc3ccc(O)cc3oc2=O)cc1	60*	-199	48	7	1	-28	66*	62*	84*	71*	66*
Nc1ccc2nc(-c3ccccc3)sc2c1	98*	-289	96*	98*	3	-55	98*	100*	103*	98*	97*
C=CCNCCOc1ccc(C)cc1[N+](=O)[O-]	8	19	-3	-5	-1	0	·	·	·	·	·
O=c1[nH]c(/C=C/c2ccccc2Cl)nc2ccccc12	77*	-52	76*	94*	22	-3	43	42	60*	37	3
O=C(O)c1ccc(-c2noc(-c3ccccc3Cl)n2)cc1	97*	9	97*	88*	7	2	99*	99*	103*	98*	98*
O=C(Cc1cccc(NC(=O)C2CCCN(C(=O)C3CCCCC3)C2)c1)Nc1ccc(C(=O)N2CCCCC2)cc1 (centres undefined)	·	8	·	·	·	-1	·	·	·	·	·
CC1(C(=O)NS(=O)(=O)c2ccccc2Cl)CCN1C(=O)Cc1cccc2ccccc12 (centres undefined)	·	3	·	·	·	-1	·	·	·	·	·
Cn1cc(S(=O)(=O)N2CCc3ccccc32)cc1C(=O)NC(C)(C)C	-4	11	1	0	3	1	·	·	·	·	·
Cc1ccccc1/C=N/Nc1nc2ccccc2[nH]1	-7	-106	-17	-9	13	1	·	·	·	·	·
COc1cccc(-c2cc(C(=O)Nc3cccc(O)c3)no2)c1	99*	9	94*	97*	-6	0	88*	90*	102*	92*	90*
Cc1ccc(/C=N/Nc2ccc(Cl)c(C(=O)O)c2)s1	96*	-55	84*	84*	2	-12	96*	96*	101*	50*	94*
O=c1cc(-c2ccccc2)oc2c1CCCC2	·	9	·	·	·	0	·	·	·	·	·
Cc1ccc(-c2noc(-c3cc4ccccc4oc3=O)n2)cc1	18	-448	0	-5	8	-5	·	·	·	·	·
CN(C(=O)c1ccccc1)c1nc2ccccc2s1	71*	16	44	47	4	0	28	51*	71*	45	43
COc1cc(/C=C2\SC(=S)N(CCC(=O)Nc3ccc(O)cc3)C2=O)cc(OC)c1OC	-16	33	9	-1	-19	14	·	·	·	·	·
Cc1ccc(-c2csc(NC(=O)c3ccccc3Cl)c2C(=O)O)cc1	46	-8	29	4	11	3	·	·	·	·	·
O=C(O)c1cccc2c1-c1ccc(Cl)cc1C2=O	·	6	·	·	·	1	·	·	·	·	·
COc1ccc(CNC(=O)C2(C)Cc3c(-c4cccc(NC(C)=O)c4)ccnc3O2)cc1OC (centres undefined)	·	21	·	·	·	1	·	·	·	·	·
CSc1nc2ccc(NC(=O)c3cc4ccccc4o3)cc2s1	5	-184	69*	93*	5	-3	-5	60*	84*	42	0
SMILES	SENP6 block	SENP8 block-1	SENP8 block-2	SENP7 inh	Apaf1 inhib	SENP1 FRET inh	SENP8 confirm	SENP6 conf	SENP7 conf	Casp3 select	SENP luc ctr
O=C(Cc1ccccc1)N1CCN(c2ccccc2F)CC1	75*	10	59*	-1	1	2	-4	-2	-2	7	1
CCOC(=O)N1CCC(c2cc(=O)n3[nH]cc(C(=O)OC)c3n2)CC1	1	4	-9	-3	10	0	·	·	·	·	·
Cc1ccc(-n2nnc(-c3nccs3)n2)cc1	94*	14	94*	98*	0	-1	97*	97*	101*	97*	94*
Cc1ccc(Cc2c(C3CCCCC3)nc3cc(C)c(Br)c(C)n23)cc1	·	14	·	·	·	-2	·	·	·	·	·
COc1cccc2sc(Nc3nnc(-c4cccs4)o3)nc12	92*	-255	84*	73*	12	-48	84*	84*	97*	83*	55*
COC(=O)c1ccc(NC(=O)Nc2cccc(F)c2)cc1	88*	4	79*	90*	1	-1	75*	75*	96*	69*	9
Clc1ccc(-c2nc3n(n2)Cc2ccccc2-3)cc1	63*	20	87*	99*	7	-1	-20	11	26	30	2
Cc1ccc(-n2c(C)cc(C(=O)COC(=O)c3c(C)noc3C)c2C)cc1	68*	16	45	52*	10	1	52*	58*	82*	59*	32
OCCCNc1ncnc2sc3c(c12)CCN(Cc1ccccc1)C3	54*	-278	26	19	2	-27	4	18	9	3	-1
Cc1oc(-c2ccc3c(c2)OCCO3)cc1C(=O)NC(CCC(=O)O)C(=O)O (centres undefined)	-7	7	3	2	4	-2	·	·	·	·	·
Cn1c(C(=O)Nc2ccc3c(c2)OCCO3)cc2sccc21	74*	-13	70*	79*	12	-10	86*	85*	97*	70*	74*
